Test results as given in ChEMBL document CHEMBL4041491, “Imidazo[1,2-a]pyrazin-8-amine core for the design of new adenosine receptor antagonists: Structural exploration to target the A3 and A2A subtypes” (Eur J Med Chem, 2017).
The source made the active and inactive calls. No cut-off for these calls is given here.

Key:
[1] = target: T1, Adenosine receptor A3 (Homo sapiens, UniProt P0DMS8); test: Displacement of [125I]AB-MECA from human adenosine A3 receptor expressed in CHO cell membranes at 1 uM after 120 mins by scintillation counting method relative to control
T1 sequence (P0DMS8 whole entry, looked up): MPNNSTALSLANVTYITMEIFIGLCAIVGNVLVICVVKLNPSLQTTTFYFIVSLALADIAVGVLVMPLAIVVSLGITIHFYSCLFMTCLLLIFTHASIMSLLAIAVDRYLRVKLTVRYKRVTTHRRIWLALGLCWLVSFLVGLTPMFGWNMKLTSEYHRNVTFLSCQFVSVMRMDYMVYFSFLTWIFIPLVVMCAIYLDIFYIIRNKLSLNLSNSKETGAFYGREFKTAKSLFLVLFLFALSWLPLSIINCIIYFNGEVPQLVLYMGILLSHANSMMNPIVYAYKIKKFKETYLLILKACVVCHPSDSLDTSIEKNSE

[2] = target: T2, Adenosine receptor A1 (Homo sapiens, UniProt P30542); test: Displacement of [3H]DPCPX from human adenosine A1 receptor expressed in CHO cell membranes after 120 mins by scintillation counting method
T2 sequence (P30542 whole entry): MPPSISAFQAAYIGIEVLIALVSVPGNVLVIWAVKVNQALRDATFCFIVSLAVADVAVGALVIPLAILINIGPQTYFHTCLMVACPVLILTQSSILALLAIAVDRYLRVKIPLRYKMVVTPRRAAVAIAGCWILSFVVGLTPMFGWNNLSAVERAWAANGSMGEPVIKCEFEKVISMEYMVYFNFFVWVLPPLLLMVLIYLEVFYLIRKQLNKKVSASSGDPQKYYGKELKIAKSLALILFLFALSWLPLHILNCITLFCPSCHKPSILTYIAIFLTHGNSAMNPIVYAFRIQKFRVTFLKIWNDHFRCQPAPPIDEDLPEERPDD
Summary of the method: (§1)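 hA1 CHO membranes (50 µg protein) with 1 nM [3H]DPCPX in 50 mM Tris HCl pH 7.4, 120 min at 25 °C. Six to eight antagonist concentrations, or 1 µM for percent inhibition. Nonspecific binding with 1 µM DPCPX. Ki via Cheng–Prusoff, four assays in duplicate, means ± SEM.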

[3] = target: T3, Adenosine receptor A2a (Homo sapiens, UniProt P29274); test: Displacement of [3H]ZM241385 from human adenosine A2A receptor expressed in CHO cell membranes after 60 mins by scintillation counting method
T3 sequence (P29274 whole entry): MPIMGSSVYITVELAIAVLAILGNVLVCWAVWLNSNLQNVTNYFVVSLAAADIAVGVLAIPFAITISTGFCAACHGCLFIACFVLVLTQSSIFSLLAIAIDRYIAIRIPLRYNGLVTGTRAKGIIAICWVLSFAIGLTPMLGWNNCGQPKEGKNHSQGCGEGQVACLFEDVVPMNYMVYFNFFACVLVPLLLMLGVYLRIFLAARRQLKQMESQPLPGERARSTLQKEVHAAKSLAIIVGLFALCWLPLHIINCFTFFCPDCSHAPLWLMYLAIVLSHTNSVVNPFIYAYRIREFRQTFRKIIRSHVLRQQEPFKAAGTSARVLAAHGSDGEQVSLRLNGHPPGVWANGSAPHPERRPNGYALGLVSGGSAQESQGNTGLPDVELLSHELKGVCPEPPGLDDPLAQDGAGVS
Summary of the method: (§2)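 hA2A CHO membranes (50 µg protein) with 1 nM [3H]ZM241385 in 50 mM Tris HCl, 10 mM MgCl2, pH 7.4, 60 min at 4 °C. Six to eight antagonist concentrations, or 1 µM for percent inhibition. Nonspecific binding with 1 µM ZM241385. Ki via Cheng–Prusoff, four assays in duplicate, means ± SEM.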

[4] = target: T4, Adenosine receptor A2b (Homo sapiens) (UniProt P29275); test: Antagonist activity at human A2B receptor expressed in CHO cells assessed as inhibition of NECA-stimulated cAMP production at 1 uM by [3H]cAMP competition binding based scintillation counting method relative to control; type: functional, cell-based
T4 sequence (whole entry): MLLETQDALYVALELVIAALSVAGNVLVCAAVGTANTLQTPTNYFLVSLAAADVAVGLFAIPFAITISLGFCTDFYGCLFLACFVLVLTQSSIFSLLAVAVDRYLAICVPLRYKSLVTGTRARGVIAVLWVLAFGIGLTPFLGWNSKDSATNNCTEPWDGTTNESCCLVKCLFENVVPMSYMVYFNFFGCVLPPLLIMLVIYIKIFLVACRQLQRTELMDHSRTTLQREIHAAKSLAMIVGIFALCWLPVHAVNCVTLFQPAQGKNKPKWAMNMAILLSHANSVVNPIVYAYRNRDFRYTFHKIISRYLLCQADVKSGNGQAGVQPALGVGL
Summary of the method: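 Transfected CHO cells (1 × 10^6/assay) in buffered saline pH 7.4 with adenosine deaminase 2 IU/ml and Ro 20-1724, preincubated 10 min at 37 °C. Test compound at 1 μM against 200 nM NECA-stimulated cAMP. TCA stop, ether extraction, cAMP measured by [3H]cAMP competition binding to bovine adrenal binding protein. Result given as percent inhibition.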

[5] = target: T1, Adenosine receptor A3; test: Displacement of [125I]AB-MECA from human adenosine A3 receptor expressed in CHO cell membranes after 120 mins by scintillation counting method
Summary of the method: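 hA3 CHO membranes (50 µg protein) with 0.5 nM [125I]AB-MECA in 50 mM Tris HCl, 10 mM MgCl2, 1 mM EDTA, pH 7.4, 120 min at 4 °C. Six to eight ligand concentrations, or 1 µM for percent inhibition. Nonspecific binding with 1 µM AB-MECA; GF/B filtration. Ki by Cheng–Prusoff, four assays in duplicate, means ± SEM.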

[6] = tested on: Hippocampus; test: Anti-ischemic activity in Wistar rat hippocampal slices assessed as peak amplitude of 30 mins oxygen-glucose deprivation-induced anoxic depolarization at 200 nM by electrophysiology method (reference value: -7.5 +/- 1.2 mV); type: functional
Summary of the method: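 Rat hippocampal slices, extracellular d.c. recording in CA1 stratum radiatum. 30-min OGD, then reperfusion with oxygenated glucose aCSF. Compound at 200 nM, diluted from DMSO stock into aCSF, applied 15 min before, during and 5 min after OGD. AD latency in min from OGD onset; amplitude in mV at peak negativity. Mean ± SEM, n slices.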

[7] = target: T5, Adenosine receptor A1 (Homo sapiens) (UniProt P30542); test: Displacement of [3H]DPCPX from human adenosine A1 receptor expressed in CHO cell membranes at 1 uM after 120 mins by scintillation counting method relative to control
T5 sequence (whole entry): T2 sequence (P30542 whole entry)
Summary of the method: as §1

[8] = target: T1, Adenosine receptor A3; test: Antagonist activity at human A3 receptor expressed in CHO cells assessed as inhibition of CI-IB-MECA-mediated inhibition of cAMP production by [3H]cAMP competition binding based scintillation counting method; type: cell-based
Summary of the method: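 hA3-transfected CHO cells (1 × 10^6/assay) in buffered saline pH 7.4 with adenosine deaminase and Ro 20-1724, preincubated 10 min at 37 °C. Antagonism of 100 nM Cl-IB-MECA inhibition of 1 µM forskolin-stimulated cAMP. cAMP measured by [3H]cAMP protein-binding assay. IC50 by sigmoid nonlinear regression, four independent experiments in triplicate, means ± SEM.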

[9] = target: T6, Adenosine receptor A3 (Rattus norvegicus) (UniProt P28647); test: Displacement of [125I]AB-MECA from rat adenosine A3 receptor expressed in HEK293 cell membranes at 1 uM after 120 mins by scintillation counting method relative to control
T6 sequence (whole entry): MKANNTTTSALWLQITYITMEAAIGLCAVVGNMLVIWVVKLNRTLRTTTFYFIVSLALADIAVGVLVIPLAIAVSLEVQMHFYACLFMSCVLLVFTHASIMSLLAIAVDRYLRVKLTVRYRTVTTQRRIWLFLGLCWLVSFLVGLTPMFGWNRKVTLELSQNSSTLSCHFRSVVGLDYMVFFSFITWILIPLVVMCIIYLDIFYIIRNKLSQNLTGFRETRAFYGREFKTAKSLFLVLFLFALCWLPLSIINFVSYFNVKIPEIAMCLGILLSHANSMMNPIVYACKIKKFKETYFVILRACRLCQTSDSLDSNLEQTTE
Summary of the method: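 rA3 receptor in HEK293 membranes (10 μg protein), 0.5 nM [125I]AB-MECA, 50 mM Tris–HCl, 10 mM MgCl2, 1 mM EDTA, pH 7.4, 120 min at 25 °C. Nonspecific binding with 1 μM AB-MECA; filtration and scintillation counting. Percent inhibition of specific binding at 1 µM.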

[10] = tested on: Hippocampus; test: Anti-ischemic activity in Wistar rat hippocampal slices assessed as latency time for 30 mins oxygen-glucose deprivation-induced occurrence of anoxic depolarization at 200 nM by electrophysiology method (reference value: 6.3 +/- 0.3 min)
[11] = target: T3, Adenosine receptor A2a; test: Displacement of [3H]ZM241385 from human adenosine A2A receptor expressed in CHO cell membranes at 1 uM after 60 mins by scintillation counting method relative to control
Summary of the method: as §2

[12] = tested on: Hippocampus; test: Anti-ischemic activity in Wistar rat model of 7 mins oxygen-glucose deprivation-induced cerebral ischemia assessed as recovery of fEPSP amplitude in CA1 region of hippocampal slices at 200 nM incubated for 15 mins prior to induction of oxygen-glucose deprivation and maintained during entire period of oxygen-glucose deprivation/reoxygenation subsequent incubation for 5 mins after OGD insult measured up to 15 mins by electrophysiology method; type: functional, tissue-based
Summary of the method: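 Rat hippocampal slices, CA1 stratum radiatum stimulated (80 μs, 0.066 Hz) at 40–50% of maximal fEPSP. Compound at 200 nM in aCSF, DMSO ≤0.05%, applied 15 min before, during and 5 min after 7-min OGD, then reperfusion in oxygenated aCSF. fEPSP amplitude expressed as % of mean over the 5 min before OGD.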

Q: For `Nc1nc(-c2ccccc2)cn2cc(-c3ccccc3)nc12`, which inhibition [1] is on record?
A: 23%

Q: What about the Ki [2] of the same compound?
A: 180 nM

Q: And the Ki [3]?
A: 310 nM

Q: What about the inhibition [4] of the same compound?
A: 36%

Q: How did the inhibition [1] turn out when `Nc1nc(-c2ccco2)cn2cc(-c3ccco3)nc12` was run?
A: 38%

Q: And the Ki [2]?
A: 316 nM

Q: And the Ki [3]?
A: 854 nM

Q: And the inhibition [4]?
A: 30%

Q: How did the inhibition [1] turn out when `Nc1nc(Br)cn2cc(-c3ccco3)nc12` was run?
A: 28%

Q: What about the Ki [2] of the same compound?
A: 210 nM

Q: And the Ki [3]?
A: 265 nM

Q: And the inhibition [4]?
A: 29%

Q: With `O=C(Nc1nc(-c2ccccc2)cn2cc(-c3ccccc3)nc12)c1cccnc1` as the compound, how does the Ki [5] read?
A: 54 nM

Q: And the inhibition [4]?
A: 3%

Q: And the Activity [6]?
A: -7.1 mV

Q: And the inhibition [7]?
A: 11%

Q: What about the IC50 [8] of the same compound?
A: 172 nM

Q: What about the inhibition [9] of the same compound?
A: 2%

Q: What about the Time [10] of the same compound?
A: 8.2 min

Q: What about the inhibition [11] of the same compound?
A: 1%

Q: And the Activity [12]?
A: Active
